Experimental data from the EternaBench riboswitch data.

Test system: MS2 coat protein
Test: apparent Kd, MS2 coat protein; higher = weaker binding; RNA-MaP array; FMN 200 µM where present
How it was run: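 SNAP-549-labelled MS2 coat protein, doubled from 0.7 or 1.5 nM to 3 µM, was titrated over designs transcribed by stalled E. coli RNA polymerase on Illumina sequencing-chip clusters. Titrations were run without and then with constant ligand in 100 mM Tris-HCl pH 7.5, 80 mM KCl, 4 mM MgCl2, BSA, DTT, yeast tRNA and Tween-20. The apparent Kd is the median of filtered per-cluster fits to green signal normalised to red-channel RNA signal and control-cluster median Fmax.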

[1] = designed as: OFF switch for flavin mononucleotide, no ligand
[2] = ligand present: flavin mononucleotide, designed as: OFF switch for flavin mononucleotide
[3] = designed as: ON switch for flavin mononucleotide, no ligand
[4] = ligand present: flavin mononucleotide, designed as: ON switch for flavin mononucleotide

| Sequence | apparent Kd [1] | apparent Kd [2] | apparent Kd [3] | apparent Kd [4] |
| --- | --- | --- | --- | --- |
| CUCAUGUAAGGAUAUCAGUAGUAAAAAAAUAAAAUUACUACUGAGAAGGUACAUGAGGAUCACCCAUGUCCUUG | 38.8 nM | 21.6 nM | – | – |
| CUCAUGUGAGGAUAUCAGUAGUAAAAAAAUAAAAUUACUACUGAGAAGGCACAUGAGGAUCACCCAUGUGCAAA | 95.9 nM | 105 nM | – | – |
| CUCAUGUGAGGAUAUCAGUAGUAAAAAAAUAAAAUUACUACUGAGAAGGCACAUGAGGAUCACCCAUGUGCCUU | 15.6 nM | 12.9 nM | – | – |
| CUCAUGUGAGGAUAUUCGGGCGGGCUCGUUUGGGUUUGUUUGGAGAAGGUACAUGAGGAUCACCCAUGUGCUGG | 218 nM | 77.8 nM | – | – |
| CUCCAUUCUGGAGGAUAUCAUAGUCGUUGACUAUGAGAAGGUUAGCUAUCUUACAUGAGGAUCACCCAUGUGAUCUACAUGGAG | – | – | 40.5 nM | 10.8 nM |
| CUCCGCGCUGUCAGGAUAUCCAGGGCCUACCGGCCGGAGAAGGGACAUGAGGAUCACCCAUGUUCGGGUUAGCA | 15.7 nM | 17.6 nM | – | – |
| CUCCUACAUGAGGAUCACCCAUGUCAGGAUAUCUCAGUGGCGCCUAAAUGUGCCACCCAGAGAAGGGACGUGCA | 11.6 nM | 15.3 nM | – | – |
| CUCCUGUGAUUAGGAUAUGUGCGCACUGUGCUAGCAGAAGGGAUCACAUGAGGAUCACCCAUGUGAGUAGCUCACUGUAAAGGG | 111 nM | 107 nM | – | – |
| CUCGUGUGAGGAUAUGCGGGCGGGCGCGUUUGUGUUUGUUUGUAGAAGGUACAUGAGGAUCACCCAUGUGCUGG | 24 nM | 80.9 nM | – | – |
| CUCUUGUAAGGAUAUCACCACACAAAAAAAAAAAAGUGUGGUGAGAAGGUACAUGAGGAUCACCCAUGUACUAA | 23 nM | 22.5 nM | – | – |
| CUGAAGAUAUCAGGAUAUCUAUUUCCUACAUGAGGAUCACCCAUGUAGGUGAUCAGCCGAGUAAAGGAGAAGGGAUAUCUUUAG | – | – | 27.1 nM | 10.1 nM |
| CUGAGGUCAGGAUAUGCAUGGCGGGACUUGCGUCGUGGCGUGGAGAAGGGACAUGAGGAUCACCCAUGUGGAGC | 59.8 nM | 57 nM | – | – |
| CUGAUGUUAGGAUAUCAGGCCGUGCGCGAAGGCGGGCAGCAUGAGAAGGAACAUGAGGAUCACCCAUGUGACGA | 27.2 nM | 67.8 nM | – | – |
| CUGCUGAAGCUUUGCUUUAGUCGUACAUGAGGAUCACCCAUGUAGGAUAUGGUAGGCUUUGCUUACUAGAAGGAUAGAGUGGUC | 52.6 nM | 27.6 nM | – | – |
| CUGCUGGAGCUUUGCUUUAGUCGUACAUGAGGAUCACCCAUGUAGGAUAUGGUAGGCUUCGCUUACUAGAAGGAUAGAGUGGUC | 33.6 nM | 22.8 nM | – | – |
| CUGGAAGUCACAGGAUAUCCGGACACAUGUCCAGGAGAAGGGUGAGUAGUUUCACAUGAGGAUCACCCAUGUGGCGGUUCCAGA | – | – | 264 nM | 21.2 nM |
| CUGUACAUAGGAUAUAGUUGUUUUUACAUGAGGAUCACCCAUGUUACUCCUCUCUCUCUUCUAGAAGGAUGUUUUU | 79.8 nM | 58.4 nM | – | – |
| CUGUAGUGAGGAUAUUAUUUGCAAGCCCUAGACGGCGCGAAUGAGAAGGUACAUGAGGAUCACCCAUGUGGUUG | 126 nM | 297 nM | – | – |
| CUGUGUUGCGGGCAGGAUAUGUAUUGGAAUACAUGAGGAUCACCCAUGUGCGGGUGUUUCACCCGACAGAAGGGCCAAUCGCGAC | – | – | 363 nM | 34.9 nM |
| CUGUUAUAGGUCCAGAAUUACAACAUGAGGAUCACCCAUGUGCAGGAUAUCGGGUUGAUAGGCGCCGAGAAGGGCAUAGUCACG | 64.5 nM | 106 nM | – | – |
| CUUAAACAUGAGGAUCACCCAUGUGAGGAUAUGAUGCGAAUAAAGAAAGAAGAAAGCAUCAGAAGGCACAUAUG | 86.9 nM | 236 nM | – | – |
| CUUAAGCUGGCAAGGGCUGGUGAAGAGGAUAUACAUGCUAAGCGAACCACAUGAGGAUCACCCAUGUAGAAGGCUUCCCAGAAA | 159 nM | 111 nM | – | – |

| Sequence | apparent Kd [1] | apparent Kd [2] | apparent Kd [3] | apparent Kd [4] |
| --- | --- | --- | --- | --- |
| CUUAGGUGUACAUGAGGAUCACCCAUGUCCCUGGUCAUUAGACAGGAUAUAUGGGCGGUCGCUGCAUAGAAGGGUUAAAUGGGA | – | – | 764 nM | 591 nM |
| CUUAUGUGAGGAUAUCAGUAGUGAUACGAUAGUAUUACUGCUGAGAAGGCACAUGAGGAUCACCCAUGUUCCUU | 26.1 nM | 51.9 nM | – | – |
| CUUAUGUGAGGAUAUGUACAGAAAAAACUGGGUGUAACUGUACAGAAGGCACAUGAGGAUCACCCAUGUGUAUU | 98.5 nM | 34.1 nM | – | – |
| CUUCGACAUGAGGAUCACCCAUGUCAGGAUAUUGUGUAUCGGGUUUUUUACGGUAAGGCAAGAAGGGAUGUGUG | 33 nM | 30.2 nM | – | – |
| CUUCGACAUGAGGAUCACCCAUGUCAGGAUAUUGUGUAUCUGGUUUUUUACAGAUAGACAAGAAGGGAUGUGUU | 27.1 nM | 23.4 nM | – | – |
| CUUCGUAUAGAGGAUAUAGGAUACGAAAGUGUCCUAGAAGGCUGUACAUGAGGAUCACCCAUGUACUUCAGAUC | 13.2 nM | 16.4 nM | – | – |
| CUUUCGUGAGGAUAUGAAAAUUCGAUCGUGAGAUCGAGGCUACAGAAGGCACAUGAGGAUCACCCAUGUUCCUC | 31.5 nM | 320 nM | – | – |
| CUUUCGUGAGGAUAUGUGGCUUCGAUCGUGAGAUCGAAACUACAGAAGGCACAUGAGGAUCACCCAUGUUCCUC | 33.9 nM | 540 nM | – | – |
| CUUUUAUAAUAGAAGGUAGACUUCAUGAGGAUCACCCAUGUGUUGGUACUAAGGAUAUGUAAUAACAUGAGGAUCACCCAUGUU | – | – | 15.8 nM | 16.1 nM |
| CUUUUAUAAUAGAAGGUAGACUUCAUGAGGAUCACCCAUGUGUUGGUACUAAGGAUAUGUAGUAACAUGAGGAUCACCCAUGUU | – | – | 22.6 nM | 22.2 nM |
| CUUUUGUGAGGAUAUCAGUAGUAAAAAAAUAAAAUUACUACUGAGAAGGCACAUGAGGAUCACCCAUGUGCCUC | 13.9 nM | 12.9 nM | – | – |
| CUUUUGUGAGGAUAUCAGUAGUAAAUUAAUAAAAUUACUACUGAGAAGGCACAUGAGGAUCACCCAUGUUCCUC | 42.6 nM | 285 nM | – | – |
| CUUUUGUGAGGAUAUUAGUAGUAAAAAAAUAAAAUUACUACUGAGAAGGCACAUGAGGAUCACCCAUGUUUCUC | 28.2 nM | 115 nM | – | – |
| CUUUUGUGAGGAUAUUAGUAGUAAAUAAAUAAAAUUACUACUGAGAAGGCACAUGAGGAUCACCCAUGUUCUUC | 19.4 nM | 93.8 nM | – | – |
| CUUUUGUGAGGAUAUUAGUAGUAAAUAUAUAAAAUUACUACUGAGAAGGCACAUGAGGAUCACCCAUGUUCCUC | 31.5 nM | 194 nM | – | – |
| CUUUUGUGAGGAUAUUAGUUGUAAAUAAAUAAAAUUACUACUGAGAAGGCACAUGAGGAUCACCCAUGUUCCUC | 33.3 nM | 161 nM | – | – |
| GAAAAACAUGAGGAUCACCCAUGUAAGGAUAUGCUGAAAAACACGGAAAAAACGUGCAGCAGAAGGUACAAAAG | 63.2 nM | 83.3 nM | – | – |
| GAAAAACAUGAGGAUCACCCAUGUGAGAAUAUGGGAGGAUAUUCAAAGACGAAAGUCAAAGAAGAAGGCCUAAAAG | – | – | 153 nM | 37.4 nM |
| GAACAUGUCCGAGGAUAUCUGAGAUCAUUUUCAAGAGAAGGCGGACAUGAGGAUCACCCAUGUCUCUCCUCAUCAACUCCAAAU | 6.95 nM | 38.5 nM | – | – |
| GAACAUGUCCGAGGAUAUCUGGAAACAUUUCCAAGAGAAGGCGGACAUGAGGAUCACCCAUGUCUCUCCUCAUCAAAUCCAAGU | 10.1 nM | 91.9 nM | – | – |
| GAAGCACGCACAGGAUAUCCGGCGGCGCUCGUCGGAGAAGGGUGACAUGAGGAUCACCCAUGUACGUGCAACUCAGUUUGAGAG | – | – | 21.5 nM | 13.9 nM |
